Measured values reported in ChEMBL document CHEMBL3352113, “Cytoprotective pyridinol antioxidants as potential therapeutic agents for neurodegenerative and mitochondrial diseases” (Bioorg Med Chem, 2014).
The source made the active and inactive calls. No cut-off for these calls is given here.

Legend:
[1] = species on record: Bos taurus; assay: Inhibition of bovine heart mitochondrial NADH oxidase complex I/III/IV assessed as remaining activity at 5 uM by spectrophotometry relative to untreated control
[2] = species on record: Bos taurus; assay: Inhibition of bovine heart mitochondrial NADH oxidase complex I/III/IV assessed as remaining activity at 1 uM by spectrophotometry relative to untreated control
[3] = tested on: Lymphocyte; assay: Cytoprotective activity in human lymphocytes obtained from Leigh's syndrome patient assessed as viable cells after 16 hrs by trypan blue exclusion assay; format: functional, cell-based
Outline: (§1)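 Lymphocytes from FRDA or Leigh's syndrome patients, grown in RPMI-1640 with 15% fetal calf serum and 2 mM glutamine, kept in log phase. Test agents at 0.1, 0.5 and 2.5 µM; diethyl maleate (DEM) added to deplete glutathione and induce oxidative stress. Viability expressed relative to untreated cells (100%). Values are mean ± SD/SEM as tabulated.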

[4] = tested on: Lymphocyte; assay: Increase in ATP production in CoQ10-deficient lymphocytes (unknown origin) assessed as cellular ATP level at 10 uM after 48 hrs using luciferin-luciferase reaction by bioluminescence assay relative to control; format: functional
Outline: (§2)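 CoQ10-deficient lymphocyte line GM17932 grown in glucose-free RPMI 1640 with 25 mM galactose, 2 mM glutamine and 10% dialyzed FBS, forcing oxidative phosphorylation. Incubated with compounds at 5, 10 or 25 µM for 48 h. Total intracellular ATP measured by luciferin–luciferase reaction, expressed as % of untreated control.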

[5] = tested on: Lymphocyte; assay: Inhibition of oxidative stress-induced mitochondrial membrane depolarization in diethyl maleate-treated human lymphocytes obtained from FRDA patient assessed as cells with intact mitochondrial membrane potential at 500 nM pretreated for 16 hrs using TMRM by FACS analysis (reference value: 95%); format: functional; design: scale not given: the % may be the effect or the level left
[6] = tested on: Lymphocyte; assay: Inhibition of oxidative stress-induced mitochondrial membrane depolarization in diethyl maleate-treated human lymphocytes obtained from FRDA patient assessed as cells with intact mitochondrial membrane potential at 100 nM pretreated for 16 hrs using TMRM by FACS analysis (reference value: 95%); format: functional; design: scale not given: the % may be the effect or the level left
[7] = tested on: Lymphocyte; assay: Increase in ATP production in CoQ10-deficient lymphocytes (unknown origin) assessed as cellular ATP level at 5 uM after 48 hrs using luciferin-luciferase reaction by bioluminescence assay relative to control; format: functional; outline: as §2
[8] = Metabolic stability in bovine liver microsomes at 25 uM after 30 mins by reverse phase HPLC analysis; format: ADME, Bos taurus; settings: cattle, read-out: Stability
Outline: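 Compounds incubated 30 min with activated bovine liver microsomes. Remaining parent compound quantified by reversed-phase HPLC and expressed as % recovered; mean ± SD.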

[9] = tested on: Lymphocyte; assay: Cytoprotective activity in human lymphocytes obtained from FRDA patient assessed as viable cells at 0.5 uM after 16 hrs by trypan blue exclusion assay; format: functional; settings: read-out: Activity; outline: as §1
[10] = tested on: Lymphocyte; assay: Inhibition of lipid peroxidation in diethyl maleate-treated human lymphocytes obtained from FRDA patient at 100 to 250 nM after 16 hrs using C11-BODIPY581/591 by FACS analysis; format: functional, cell-based
Outline: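 FRDA lymphocytes depleted of glutathione with DEM, probed with C11-BODIPY581/591. Green (oxidized) fluorescence read by flow cytometry at 490/510 nm. Median mean fluorescence taken relative to untreated control and converted to % lipid peroxidation scavenging; mean ± SEM, n = 3.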

[11] = tested on: Lymphocyte; assay: Inhibition of oxidative stress-induced mitochondrial membrane depolarization in diethyl maleate-treated human lymphocytes obtained from FRDA patient assessed as cells with intact mitochondrial membrane potential at 250 nM pretreated for 16 hrs using TMRM by FACS analysis (reference value: 95%); format: functional; design: scale not given: the % may be the effect or the level left
[12] = tested on: Lymphocyte; assay: Cytoprotective activity in human lymphocytes obtained from FRDA patient assessed as viable cells at 2.5 uM after 16 hrs by trypan blue exclusion assay; format: functional; settings: read-out: Activity; outline: as §1
[13] = tested on: Lymphocyte; assay: Inhibition of ROS generation in diethyl maleate-treated human lymphocytes obtained from FRDA patient compound pretreated at 100 to 500 nM for 16 hrs using DCFH-DA by FACS analysis; format: functional, cell-based
Outline: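 FRDA lymphocytes pretreated with compounds at 100, 250 and 500 nM for 16 h, then given DEM for 80 min to raise ROS. Stained with DCFH-DA for 15 min, then DCF fluorescence read by flow cytometry. Reported as % ROS scavenging; mean ± SEM of three experiments run in duplicate.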

[14] = tested on: Lymphocyte; assay: Cytoprotective activity in human lymphocytes obtained from FRDA patient assessed as viable cells after 16 hrs by trypan blue exclusion assay; format: functional, cell-based; outline: as §1
[15] = tested on: Lymphocyte; assay: Increase in ATP production in CoQ10-deficient lymphocytes (unknown origin) assessed as cellular ATP level at 25 uM after 48 hrs using luciferin-luciferase reaction by bioluminescence assay relative to control; format: functional; outline: as §2
[16] = species on record: Bos taurus; assay: Inhibition of bovine heart mitochondrial NADH oxidase complex I/III/IV assessed as remaining activity by spectrophotometry relative to untreated control
[17] = tested on: Lymphocyte; assay: Cytoprotective activity in human lymphocytes obtained from FRDA patient assessed as viable cells at 0.1 uM after 16 hrs by trypan blue exclusion assay; format: functional; settings: read-out: Activity; outline: as §1
[18] = tested on: Lymphocyte; assay: Cytoprotective activity in human lymphocytes obtained from Leigh's syndrome patient assessed as viable cells at 0.5 uM after 16 hrs by trypan blue exclusion assay; format: functional; settings: read-out: Activity; outline: as §1
[19] = tested on: Lymphocyte; assay: Cytoprotective activity in human lymphocytes obtained from Leigh's syndrome patient assessed as viable cells at 0.1 uM after 16 hrs by trypan blue exclusion assay; format: functional; settings: read-out: Activity; outline: as §1
[20] = species on record: Bos taurus; assay: Inhibition of bovine heart mitochondrial NADH oxidase complex I/III/IV assessed as remaining activity at 10 uM by spectrophotometry relative to untreated control
[21] = tested on: Lymphocyte; assay: Cytoprotective activity in human lymphocytes obtained from Leigh's syndrome patient assessed as viable cells at 2.5 uM after 16 hrs by trypan blue exclusion assay; format: functional; settings: read-out: Activity; outline: as §1
[22] = tested on: Lymphocyte; assay: Inhibition of oxidative stress-induced mitochondrial membrane depolarization in diethyl maleate-treated human lymphocytes obtained from FRDA patient assessed as cells with intact mitochondrial membrane potential pretreated for 16 hrs using TMRM by FACS analysis; format: functional, cell-based

Row | remaining at 0.5 h, 25 µM [8] | Structure (SMILES) | Activity [1] | Activity [2] | Activity [3] | Activity [4] | Activity [5] | Activity [6] | Activity [7] | viability at 0.5 µM [9] | inhibition [10] | Activity [11] | viability at 2.5 µM [12] | inhibition [13] | Activity [14] | Activity [15] | inhibition [16] | viability at 0.1 µM [17] | viability at 0.5 µM [18] | viability at 0.1 µM [19] | Activity [20] | other results
1 | 50% | CCCCCCCCCCCCCCCCCCCc1c(C)c(N(C)C)nc(C)c1O | 83% | 98% | Dose-dependent effect | 103% | 64% | 23% | 106% | 50% | inactive | 42% | 87% | inactive | Dose-dependent effect | 86% | Dose-dependent effect | 20% | 8% | 8% | 81% | viability at 2.5 µM [21]: 87%
2 | 50% | CCCCCCCCCCCCCCCCCCCc1nc(N(C)C)c(C)c(C)c1O | 88% | 93% | Dose-dependent effect | 102% | 65% | 24% | 102% | 38% | inactive | 44% | 76% | inactive | Dose-dependent effect | 99% | Dose-dependent effect | 17% | 7% | 4% | 85% | viability at 2.5 µM [21]: 66%
3 | 70% | CCCCCCCCCCc1c(C)c(N(C)C)nc(C)c1O | 35% | 49% | Dose-dependent effect | 40% | 89% | 60% | 87% | 84% | Active | 78% | 86% | Active | Dose-dependent effect | 2% | Dose-dependent effect | 34% | 87% | 19% | 8% | inhibition [22]: Dose-dependent effect; viability at 2.5 µM [21]: 86%
4 | 95% | CCCCCCCCCCCCCCCCc1nc(N2CCC2)c(C)c(C)c1O | 94% | 93% | Dose-dependent effect | 70% | 85% | 54% | 92% | 70% | Active | 68% | 87% | Active | Dose-dependent effect | 38% | Dose-dependent effect | 54% | 82% | 13% | 95% | viability at 2.5 µM [21]: 81%
